# proCasp3 act = procaspase-3 (human) activation | P42574 | recombinant procaspase-3 D3A, Ac-DEVD-pNA absorbance 405 nm | activation, % at 8.5 µM | 0.11% of 330,000 active | AID 463141;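 active means activation above the mean of all tested compounds plus 3 SD, cut at about 21% in these data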;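 further: 0% = DMSO alone and 100% = DMSO wells spiked with extra 5 µM PC-3 D3A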
# Target sequence (P42574 whole entry D9A/D28A/D175A): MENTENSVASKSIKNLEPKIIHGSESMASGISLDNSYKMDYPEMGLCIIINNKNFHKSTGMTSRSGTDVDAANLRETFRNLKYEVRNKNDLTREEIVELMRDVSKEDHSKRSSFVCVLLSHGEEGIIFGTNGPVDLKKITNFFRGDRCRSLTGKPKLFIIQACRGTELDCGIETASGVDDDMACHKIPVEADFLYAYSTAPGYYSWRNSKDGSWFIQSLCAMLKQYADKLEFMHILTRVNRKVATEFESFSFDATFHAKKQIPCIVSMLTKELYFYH
#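 material = Procaspase-3 D3A mutant | probe or stimulus = Ac-DEVD-pNA | compound = single dose, 8.5 µM nominal compound, 0.8% DMSO | timing = 1 h preincubation, 2 h reaction | measured by = 405 nm absorbance of p-nitroaniline, reads at 0 and 120 min | benchmarks = DMSO-only low control, 5 µM PC-3 D3A high control | repeats = singlicate, each compound tested once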
# Rce1 inhib = yeast Ras-converting enzyme inhibition | Q03530 | yeast membranes, quenched prenylated peptide cleavage fluorescence | calls only | 0.27% of 290,000 active | AID 2563;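 active means fall in fluorescence gain of 50% or more versus controls, with final raw signal at or below 3038400; inconclusive means same 50% fall but final raw signal above 3038400; inactive means fall in fluorescence gain under 50%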;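 further: plate controls were neutral control wells for no effect and wells lacking membranes for full effect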
# Target sequence (Q03530 whole entry, looked up): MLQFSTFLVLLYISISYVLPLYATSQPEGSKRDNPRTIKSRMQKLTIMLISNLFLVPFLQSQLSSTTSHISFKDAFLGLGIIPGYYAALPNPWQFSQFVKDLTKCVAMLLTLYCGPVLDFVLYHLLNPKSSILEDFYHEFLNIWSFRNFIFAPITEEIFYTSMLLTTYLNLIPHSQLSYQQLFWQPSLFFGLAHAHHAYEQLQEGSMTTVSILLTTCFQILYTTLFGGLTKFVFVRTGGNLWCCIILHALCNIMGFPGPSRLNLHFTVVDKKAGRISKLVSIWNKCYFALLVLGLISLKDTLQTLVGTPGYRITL
# FXN GAA850 act = increases GAA850 frataxin promoter reporter activity | activation, % at 6 µM | HEK293 lucGAA850 FXN promoter luciferase reporter, 24 h; percent of 10 µM SAHA response | 0.56% of 360,000 active;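 active means activation above the average of all compounds screened plus 3 SD, cutoff fixed separately per campaign, cut at about 7.5% in these data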;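 further: 0% = DMSO wells and 100% = 10 µM SAHA wells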
# pCIP destab = p/CIP protein destabilization; Q05BA5; F442A p/CIP-EGFP cells, EGFP fluorescence, 16 h; decrease of EGFP signal, % at 10 µM; 0.01% of 290,000 active; AID 1984;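 active means EGFP signal decrease of at least 30% at 10 µM or well 3 SD below plate mean, unless failing retest; inactive means the rest, including hits failing retest or dose response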
# Lipid droplet = modulators of hepatic lipid droplet formation | AML12 mouse hepatocytes, oleate lipid droplets, BODIPY imaging | inhibition, % at 6.5 µM | 0.4% of 240,000 active;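 active means lipid droplet intensity inhibited by at least 50%, with more than 500 cells counted; inconclusive means wells with under 300 cells, treated as cytotoxic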
#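 Assay system: AML12 hepatocytes (mouse); Probe or stimulus: oleic acid at 100 µM to induce lipid droplet formation; Dosing: compound at 6.5 µM only; Schedule: compound with oleate, overnight; Detection: fluorescence imaging, 20x objective, two fields per well; Measure: % inhibition of lipid droplet signal.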
# proCasp7 act = counter-screen for procaspase-3 activators: activators of human procaspase-7; P55210; recombinant procaspase-7, Ac-DEVD-pNA absorbance 405 nm; D23A/D198A/D206A triple mutant, cannot self-cleave; scale: DMSO 0, 5 µM enzyme 100; activation, % at 8.5 µM; 0.093% of 330,000 active; AID 463210;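 active means percent activation above the screen-wide mean plus 3 SD, cut at about 25% in these data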
#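 Assay system – Uncleavable procaspase-7 mutant enzyme · Quantity – 2 µM procaspase-7 mutant as dispensed · Times – 1 h preincubation, 2 h reaction · Dosing – single nominal 8.5 µM compound dose, 0.8% DMSO final · Buffer or medium – Zinc-free 50 mM HEPES buffer, pH 7.4, with NaCl and Triton X-100 · Detection – Epi-absorbance of released pNA at 405 nm, two timepoints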
# Lipid drop inh = hepatic lipid droplet formation inhibition, confirmed; 65% of 870 active; inhibition, % at 5.2 µM; shares compounds with Lipid droplet; AML12 mouse hepatocytes, BODIPY lipid droplet imaging; droplets induced with 100 µM oleic acid; AID 463183;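 active means inhibition of lipid droplet metric at least 50%, with more than 300 cells in each of four replicates; inconclusive means wells under 300 cells, flagged as toxic or low count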;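 further: plate controls were DMSO with oleic acid for no effect and 5 µM Triacsin-C for full effect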
# AML12 cytotox = AML12 hepatocyte cytotoxicity (counter-screen) | shares compounds with Lipid droplet | AML12 mouse hepatocytes, DAPI nuclear morphology cytotoxicity imaging; hits give high values; cells fed 100 µM oleate overnight | z-score at 5 µM | 3% of 870 active | AID 463200; in the data active means z-score above about 6.3;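 further: compound exposure lasted overnight at 37 °C before fixation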
# AML12 tox conf = AML12 hepatocyte cytotoxicity, confirmed; cytotoxicity, % at 50 µM; AML12 mouse hepatocyte viability, ATP luminescence; cells loaded with 100 µM oleic acid; 530 tested, under 10 active; shares compounds with Lipid droplet;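 active means cytotoxicity above 50% in each of four replicates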;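 further: compound exposure lasted overnight at 37 °C before the ATP read; 0% = DMSO-treated cells and 100% = wells with no cells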
# * marks the source's active call; other numbers are inactive results; i = inactive; ? = inconclusive; nt = not tested or not shown. Hits are enriched below; roughly 1.2% of the tested compounds scored in any of these assays.
SMILES,proCasp3 act,Rce1 inhib,FXN GAA850 act,pCIP destab,Lipid droplet,proCasp7 act,Lipid drop inh,AML12 cytotox,AML12 tox conf
CC(C)NC(=O)Nc1ccc2c(c1)C(=O)N([C@@H](C)CO)C[C@H](C)[C@H](CN(C)S(=O)(=O)c1ccccc1)OCCCC[C@H](C)O2,nt,nt,-3,nt,nt,nt,nt,nt,nt
Cc1ccc(/C=C/C(=O)NCC2COc3ccccc3O2)o1 (centres undefined),-4,i,1,4,53*,-12,18,-0.28,nt
CCn1cc(C(=O)NCc2ccc(Cl)cc2)c(=O)c2cc(S(=O)(=O)N(C)C)ccc21,-2,i,2,6,62*,7,45,-0.85,19
COc1ccc(CCNC(=O)CN2C(=O)c3cccc4cccc(c34)C2=O)cc1OC,-9,i,1,8,56*,2,92*,-0.014,4
CC(C)C(C)(C#N)NC(=O)CSc1nc2scc(-c3ccc(F)cc3)c2c(=O)n1Cc1ccccc1 (centres undefined),-7,i,0,-4,105*,3,113*,-0.29,nt
CCOc1ccc2nc(NC(=O)CSc3nc4ccccc4c(=O)n3Cc3ccco3)sc2c1,13,i,-1,-7,57*,0,106*,-0.69,14
CCN(CC)C(=O)C1=C(C)N(Cc2ccc(F)cc2)C(=O)C(CC(=O)NCC2CCCCC2)C1 (centres undefined),nt,nt,-3,nt,nt,nt,nt,nt,nt
CCOc1ccc(N=c2scc(-c3ccccc3)n2CCO)cc1,-11,i,1,-6,10,-12,nt,nt,nt
O=C(Cc1ccc(F)cc1)N[C@@H]1c2ccccc2CC[C@@H]1OCc1ccccc1,4,nt,0,nt,nt,-2,nt,nt,nt
COc1ccc(Cl)cc1-c1cc(C(=O)Nc2ccc(C)c(NS(C)(=O)=O)c2)[nH]n1,nt,nt,-5,nt,nt,nt,nt,nt,nt
CCOc1ccc(CCNC(=O)CCC(=O)N2CCOc3ccccc32)cc1OCC,-7,i,0,-3,83*,7,111*,-0.36,17
O=C(CC1S/C(=N/N=C2CCCCCC2)NC1=O)Nc1ccc(Br)cc1F (centres undefined),5,nt,3,-16,-77,7,nt,nt,nt
COc1ccccc1CNS(=O)(=O)c1cc(C(=O)N(C)Cc2cccnc2)c(Cl)cc1Cl,nt,nt,0,nt,nt,nt,nt,nt,nt
CCC(C)(C)NC(=O)C(c1ccc(OC)cc1)N(Cc1cccs1)C(=O)CCC(=O)Nc1cc(C)on1 (centres undefined),6,nt,5,2,78*,-4,102*,0.51,12
COc1cccc(CNC(=O)C2CCCN(S(=O)(=O)c3c(C)noc3/C=C/N(C)C)C2)c1 (centres undefined),-3,i,0,-12,74*,-2,80*,-0.47,13
COc1ccc(CCN2C(=O)c3cccc4cccc(c34)C2=O)cc1OC,8,i,-1,8,nt,-5,nt,nt,nt
CC(=O)c1c(C)[nH]c(C(=O)Nc2nc(-c3ccc(-c4ccccc4)cc3)cs2)c1C,2,i,3,-4,95*,2,-2,-0.39,nt
CCOc1cc(Br)c(CC(=O)NC2CCCCCC2)cc1OCC,-6,i,1,10,116*,7,108*,0.016,9
CCOc1ccc(CN(C)C(=O)CNC(=O)Cc2cccc3ccccc23)cc1,-2,i,-2,-10,77*,8,101*,-0.97,11
O=C(Nc1cccc(Cn2cccn2)c1)c1cc2c(s1)CCCC2,3,i,2,-10,55*,1,57,-0.11,26
COc1ccc(C2(c3ccc(OC)cc3)NC(=O)N(CC(=O)Nc3ccccc3C)C2=O)cc1,nt,i,0,5,60*,nt,104*,-0.77,11
COc1ccc(CCNC(=O)c2cc3c(F)cccc3s2)cc1OC,0,i,-1,-5,77*,7,74*,-0.2,3
O=C(O)c1ccc(-c2noc(-c3ccccc3F)n2)cc1,6,i,1,nt,nt,-2,nt,nt,nt
COc1cc(/C=C\C(=O)OCn2nnc3ccccc3c2=O)cc(OC)c1OC,-4,i,2,-3,57*,-2,25,-0.6,nt
COc1ccc(-c2c/c(=N\c3nc(-c4ccccc4)c(C)s3)c3ccccc3o2)cc1O,17,i,6,-6,58*,-14,-20,23*,nt
SMILES,proCasp3 act,Rce1 inhib,FXN GAA850 act,pCIP destab,Lipid droplet,proCasp7 act,Lipid drop inh,AML12 cytotox,AML12 tox conf
Cc1cc2c(cc1S(=O)(=O)Nc1cccc(C)c1C)n(C)c(=O)c(=O)n2C,-7,i,-4,-10,54*,-1,66,-0.54,nt
CCc1ccc(NS(=O)(=O)c2cc3c(cc2C)n(C)c(=O)c(=O)n3C)cc1,-4,i,-4,-17,51*,4,93*,-0.7,5
Cc1ccccc1Oc1ccccc1N,-2,i,2,17,1,-1,nt,nt,nt
CCc1ccc(OCc2ccc(C(=O)O)o2)cc1,0,i,5,-13,59*,9,16,-0.027,nt
CN(C1=C(N2CCCCC2)C(=O)c2ccccc2C1=O)c1ccccc1,-6,i,-1,-2,79*,-15,114*,0.76,11
CN(C)CCNc1ccc(CO)c2sc3ccc(O)cc3c(=O)c12,nt,nt,-4,nt,nt,nt,nt,nt,nt
O=C(CC(=O)Nc1cccc(F)c1)Nc1cccc(F)c1,-5,i,1,3,0,5,nt,nt,nt
CCN1CCN(Cc2ccc(NC(=O)c3ccc(C)c(NC(=O)C(=O)c4c[nH]c5ccccc45)c3)cc2C(F)(F)F)CC1,11,i,-5,-7,63*,6,0,6.3*,nt
COc1ccc(CCNC(=O)c2c(O)c3ccccc3[nH]c2=O)cc1OC,nt,i,1,-19,-5,nt,nt,nt,nt
N/C(=N\c1nc2c(c(=O)[nH]1)CCCC2)Nc1ccc(Oc2ccccc2)cc1,3,i,5,-4,61*,1,41,1.1,nt
Cc1cc(C=O)c(O)cc1O,8,i,2,3,51*,1,27,-0.29,nt

# Screening results (PubChem)
